# From ChEMBL document CHEMBL4354873, “Rationally Designed Small-Molecule Inhibitors Targeting an Unconventional Pocket on the TLR8 Protein-Protein Interface” (J Med Chem, 2020)
# Active and inactive are the calls of the source. No cut-off for these calls is given here.
# Legend:
# [1] = target: T1, Toll-like receptor 8 (Homo sapiens) (UniProt Q9NR97); experiment: Inhibition of TLR8 in human monocytes assessed as reduction in R848-induced p65 nuclear translocation up to 5 uM measured after 2 hrs by Western blot analysis; type: cell-based
# T1 sequence (whole entry): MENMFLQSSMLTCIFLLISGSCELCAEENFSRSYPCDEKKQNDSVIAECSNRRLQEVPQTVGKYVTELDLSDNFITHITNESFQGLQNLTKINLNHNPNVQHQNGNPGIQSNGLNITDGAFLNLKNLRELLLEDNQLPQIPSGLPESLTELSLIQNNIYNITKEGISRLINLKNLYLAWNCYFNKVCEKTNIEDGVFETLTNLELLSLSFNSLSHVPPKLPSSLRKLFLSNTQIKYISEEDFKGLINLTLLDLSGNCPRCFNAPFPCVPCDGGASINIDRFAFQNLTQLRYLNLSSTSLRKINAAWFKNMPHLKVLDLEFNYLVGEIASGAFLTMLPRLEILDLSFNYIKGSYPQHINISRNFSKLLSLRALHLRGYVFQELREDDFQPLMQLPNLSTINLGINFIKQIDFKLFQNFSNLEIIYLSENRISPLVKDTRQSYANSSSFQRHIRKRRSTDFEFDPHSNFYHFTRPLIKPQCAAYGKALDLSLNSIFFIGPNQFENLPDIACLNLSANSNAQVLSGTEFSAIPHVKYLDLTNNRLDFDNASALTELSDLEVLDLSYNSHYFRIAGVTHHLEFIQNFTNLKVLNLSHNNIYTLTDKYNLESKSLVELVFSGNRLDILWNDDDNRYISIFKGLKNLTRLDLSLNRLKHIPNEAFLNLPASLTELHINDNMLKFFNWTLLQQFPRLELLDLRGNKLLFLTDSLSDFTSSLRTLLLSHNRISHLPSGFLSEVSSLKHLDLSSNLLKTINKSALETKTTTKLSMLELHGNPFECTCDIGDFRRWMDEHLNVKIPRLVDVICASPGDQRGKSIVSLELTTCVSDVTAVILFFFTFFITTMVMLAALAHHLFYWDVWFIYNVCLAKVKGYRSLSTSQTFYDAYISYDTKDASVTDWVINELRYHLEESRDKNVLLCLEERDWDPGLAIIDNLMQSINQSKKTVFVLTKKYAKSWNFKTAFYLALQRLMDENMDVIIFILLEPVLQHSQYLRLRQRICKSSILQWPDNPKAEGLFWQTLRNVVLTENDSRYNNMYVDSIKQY
# Procedure, shortened: (§1)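 Monocyte cell lines, 2 × 10⁶/well, differentiated with PMA 100 ng/mL for 24 h. After washes, cells in unsupplemented RPMI received R848 1 µg/mL with varying compound concentrations for 2 h. Nuclear/cytoplasmic fractions extracted and resolved on 10% SDS-PAGE. Blots probed for p65, TRAF3 and p-IRAK4 (1:1000); lamin A/C (nuclear) and β-actin (cytoplasmic) as loading controls.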
# [2] = target: T2, Toll-like receptor 7 (Homo sapiens) (UniProt Q9NYK1); experiment: Effect on TLR7-mediated signaling in human PBMC assessed as change in basal TNFalpha secretion up to 20 uM measured after 24 hrs by ELISA
# T2 sequence (whole entry): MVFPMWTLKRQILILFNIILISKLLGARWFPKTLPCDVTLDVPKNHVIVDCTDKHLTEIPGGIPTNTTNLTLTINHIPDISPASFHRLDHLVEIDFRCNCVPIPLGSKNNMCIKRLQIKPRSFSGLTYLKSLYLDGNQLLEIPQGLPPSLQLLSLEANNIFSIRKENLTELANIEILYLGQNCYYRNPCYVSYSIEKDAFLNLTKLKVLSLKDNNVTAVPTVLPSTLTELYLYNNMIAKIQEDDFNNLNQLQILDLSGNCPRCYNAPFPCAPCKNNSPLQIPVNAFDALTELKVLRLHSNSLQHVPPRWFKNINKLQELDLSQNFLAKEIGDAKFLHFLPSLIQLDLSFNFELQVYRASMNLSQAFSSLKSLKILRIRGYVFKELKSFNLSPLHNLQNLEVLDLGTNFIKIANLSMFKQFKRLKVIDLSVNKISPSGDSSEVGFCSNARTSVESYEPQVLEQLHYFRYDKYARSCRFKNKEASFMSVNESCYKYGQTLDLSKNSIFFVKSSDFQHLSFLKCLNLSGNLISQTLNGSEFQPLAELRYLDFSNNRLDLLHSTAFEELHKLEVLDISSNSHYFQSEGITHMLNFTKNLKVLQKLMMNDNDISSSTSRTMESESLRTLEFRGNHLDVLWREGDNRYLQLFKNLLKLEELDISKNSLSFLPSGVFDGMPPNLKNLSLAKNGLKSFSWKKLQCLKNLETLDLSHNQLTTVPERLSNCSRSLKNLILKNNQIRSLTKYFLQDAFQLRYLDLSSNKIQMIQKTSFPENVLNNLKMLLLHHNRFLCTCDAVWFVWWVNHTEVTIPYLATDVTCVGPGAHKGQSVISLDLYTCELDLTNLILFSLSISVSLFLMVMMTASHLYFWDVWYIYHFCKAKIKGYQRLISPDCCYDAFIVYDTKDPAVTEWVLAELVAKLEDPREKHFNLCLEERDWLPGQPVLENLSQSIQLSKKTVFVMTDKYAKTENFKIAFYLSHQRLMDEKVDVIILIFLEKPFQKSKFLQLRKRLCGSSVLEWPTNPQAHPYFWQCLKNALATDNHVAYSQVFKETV
# [3] = target: T1, Toll-like receptor 8 (Homo sapiens); experiment: Inhibition of TLR8 in human monocytes assessed as reduction in R848-induced TRAF3 expression measured after 2 hrs by Western blot analysis; type: cell-based; procedure, shortened: as §1
# [4] = target: T1, Toll-like receptor 8 (Homo sapiens); experiment: Inhibition of human TLR8 expressed in HEK-Blue cells assessed as inhibition of R848-induced TNFalpha mRNA level at 1 uM measured after 8 hrs by Trizol reagent based qRT-PCR analysis; type: cell-based
# Procedure, shortened: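 RT-qPCR: HEK-Blue TLR8 cells seeded at 1 × 10⁶/well and grown 24 h, then switched to serum-free medium. Treated with R848 4 µg/mL ± compound 1 µM for 8 h. Total RNA extracted with TRIzol, reverse transcribed, TNF-α and IL-8 mRNA quantified. Three independent biological replicates, mean ± s.d.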
# [5] = target: T2, Toll-like receptor 7 (Homo sapiens); experiment: Inhibition of human TLR7 expressed in HEK-Blue cells assessed as inhibition of R848-induced NF-kappaB activation at 20 uM measured after 24 hrs by quanti-blue based SEAP reporter gene assay; type: cell-based
# Procedure, shortened: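 HEK-Blue SEAP format: 4 × 10⁴ cells/well in DMEM with ligand plus compound, 24 h at 37 °C. Supernatant mixed with QUANTI-Blue up to 1 h, then A620 read. Ligands: Pam3CSK4 100 ng/mL (TLR1/2), Pam2CSK4 100 ng/mL (TLR2/6), poly(I:C) 5 µg/mL (TLR3), LPS 20 ng/mL (TLR4), flagellin 50 ng/mL (TLR5), R848 1 µg/mL (TLR7), R848 2 µg/mL (TLR8), ODN2006 0.5 µM (TLR9). Mean ± s.d.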
smiles,measurement,setting,value
CSc1nnc(CCCO)n1-c1cc(C)c(C)c(C)c1,inhibition,[1],Active
same,Activity,[2],inactive
same,inhibition,[3],Dose-dependent effect
same,inhibition,[4],Active
same,inhibition,[5],inactive
